Assay results: ChEMBL document CHEMBL4308833, “A Thieno[2,3- d]pyrimidine Scaffold Is a Novel Negative Allosteric Modulator of the Dopamine D2 Receptor” (J Med Chem, 2018)
Active and inactive are the calls of the source. The rule behind the calls is not given here.

Tests used:
[1] = biological target: D(2) dopamine receptor (Homo sapiens) (UniProt P14416); test: Displacement of [3H]Raclopride from recombinant human D2L receptor expressed in Flp-In CHO cell membranes after 2 to 3 hrs by microbeta counting method
Sequence of D(2) dopamine receptor (Homo sapiens) (P14416 whole entry): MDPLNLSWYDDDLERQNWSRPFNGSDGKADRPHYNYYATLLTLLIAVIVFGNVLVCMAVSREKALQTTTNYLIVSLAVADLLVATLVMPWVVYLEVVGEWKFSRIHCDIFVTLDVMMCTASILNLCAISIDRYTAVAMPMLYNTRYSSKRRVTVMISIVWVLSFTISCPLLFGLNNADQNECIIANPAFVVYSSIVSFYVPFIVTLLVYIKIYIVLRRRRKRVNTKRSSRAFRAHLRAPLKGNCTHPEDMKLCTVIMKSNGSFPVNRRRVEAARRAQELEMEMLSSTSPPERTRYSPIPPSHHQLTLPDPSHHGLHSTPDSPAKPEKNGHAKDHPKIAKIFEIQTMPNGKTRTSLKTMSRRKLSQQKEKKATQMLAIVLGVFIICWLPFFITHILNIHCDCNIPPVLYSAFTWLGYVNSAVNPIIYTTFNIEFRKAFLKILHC
Procedure, shortened: (§1)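 hD2LR FlpIn CHO membrane homogenate (15 µg protein) was co-incubated with 0.5 nM [3H]raclopride and test compound at 10^-3 to 10^-7 M (half-log dilutions from DMSO stock, in duplicate). Incubation was 2-3 h at 25 °C in HEPES buffer, pH 7.4. Nonspecific binding was defined with 10 µM haloperidol. Filtration was followed by scintillation counting. KB and cooperativity α were obtained from an allosteric ternary complex model.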

[2] = biological target: D(2) dopamine receptor (Homo sapiens) (UniProt P14416); test: Displacement of [3H]Raclopride from recombinant human D2L receptor expressed in Flp-In CHO cell membranes assessed as co-operativity factor after 2 to 3 hrs by microbeta counting method; procedure, shortened: as §1
[3] = biological target: D(2) dopamine receptor (Homo sapiens) (UniProt P14416); test: (§2) Negative allosteric modulation of recombinant human D2L receptor expressed in Flp-In CHO cells assessed as inhibition of dopamine-induced reduction in forskolin stimulated cAMP accumulation preincubated for 30 mins followed by forskolin stimulation and measured after 30 mins by BRET assay; type: functional, cell-based
[4] = biological target: D(2) dopamine receptor (Homo sapiens) (UniProt P14416); test: as §2, with “accumulation by measuring co-operativity factor” for “accumulation”; type: functional, cell-based
[5] = biological target: D(2) dopamine receptor (Homo sapiens) (UniProt P14416); test: as §2, with “accumulation by measuring modulation of dopamine efficacy” for “accumulation”; type: functional, cell-based
[6] = biological target: D(3) dopamine receptor (Homo sapiens) (UniProt P35462); test: Displacement of [3H]Raclopride from recombinant D3 receptor (unknown origin) expressed in Flp-In CHO cell membranes after 2 to 3 hrs by microbeta counting method
Sequence of D(3) dopamine receptor (Homo sapiens) (P35462 whole entry): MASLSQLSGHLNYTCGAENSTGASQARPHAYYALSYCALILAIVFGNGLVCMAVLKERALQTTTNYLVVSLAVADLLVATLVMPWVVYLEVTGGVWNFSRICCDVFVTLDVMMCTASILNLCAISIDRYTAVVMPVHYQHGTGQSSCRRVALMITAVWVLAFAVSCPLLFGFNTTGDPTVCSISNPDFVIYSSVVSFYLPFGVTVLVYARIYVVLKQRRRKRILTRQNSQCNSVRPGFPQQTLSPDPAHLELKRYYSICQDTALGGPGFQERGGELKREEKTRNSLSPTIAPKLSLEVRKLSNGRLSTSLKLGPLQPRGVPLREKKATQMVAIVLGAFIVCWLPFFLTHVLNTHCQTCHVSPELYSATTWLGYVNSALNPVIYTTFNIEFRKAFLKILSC
Procedure, shortened: (§3)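 In FlpIn CHO membranes expressing hD3R, compound was tested for displacement of [3H]raclopride in equilibrium binding. Competition curves were fitted with an allosteric ternary complex model to give KB and the net cooperativity factor with [3H]raclopride. Data are at least three independent experiments in duplicate.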

[7] = biological target: D(3) dopamine receptor (Homo sapiens) (UniProt P35462); test: Displacement of [3H]Raclopride from recombinant D3 receptor (unknown origin) expressed in Flp-In CHO cell membranes assessed as co-operativity factor after 2 to 3 hrs by microbeta counting method; procedure, shortened: as §3
Homo sapiens = species on record: Homo sapiens; test: Selectivity ratio of Kb for recombinant D3 receptor (unknown origin) expressed in Flp-In CHO cell membranes to Kb for recombinant human D2L receptor expressed in Flp-In CHO cell membranes; type: cell-based
[8] = biological target: D(2) dopamine receptor (Homo sapiens) (UniProt P14416); test: as §2, with “accumulation by measuring co-operativity factor up to 100 uM” for “accumulation”; type: functional, cell-based

Row | SMILES | Kb [1] [µM] | pKb [1] | Activity [2] | log(activity) [2] | Kb [3] [µM] | pKb [3] | log(activity) [4] | Activity [5] | log(activity) [5] | Kb [6] [µM] | pKb [6] | Activity [7] | log(activity) [7] | Activity [4] | inhibition [8] | Selectivity ratio (Homo sapiens)
1 | Cc1sc2nc(CN3CCOCC3)nc(Nc3cccc(C(F)(F)F)c3)c2c1C | – | 3.59 | – | – | – | – | – | – | – | – | – | – | – | – | inactive | –
2 | CCN(CC)c1nc(CCCCN2CCOCC2)nc2sccc12 | 3 | 5.51 | – | – | 1.3 | 5.89 | -1.34 | 0.15 | -0.82 | 0.9 | 6.06 | – | – | 0.05 | – | 3.5
3 | CCN(CC)c1nc(CN2CCOCC2)nc2sccc12 | 1.3 | 5.89 | – | – | 3.13 | 5.5 | -1.1 | 0.24 | -0.62 | 11 | 4.95 | – | – | 0.08 | – | 0.1
4 | FC(F)(F)c1cccc(Nc2nc(CN3CCOCC3)nc3sc4c(c23)CCCCC4)c1 | 37 | 4.43 | – | – | – | – | – | – | – | – | – | – | – | – | inactive | –
5 | CCN(CC)c1nc(CCCCN2CCOCC2)nc2sc3c(c12)CCCC3 | 16 | 4.79 | – | – | 1.77 | 5.8 | – | – | 1.07 | 10 | 4.99 | – | – | – | – | 1.6
6 | FC(F)(F)c1cccc(Nc2nc(CC3CCOCC3)nc3sc4c(c23)CCCC4)c1 | 100 | 3.99 | 0.39 | -0.41 | 0.622 | 6.22 | -0.89 | 0.23 | -0.63 | 52 | 4.28 | 0.37 | -0.44 | 0.13 | – | 2
7 | FC(F)(F)c1cccc(Nc2nc(CN3CCOCC3)nc3sc(-c4ccccc4)cc23)c1 | 45 | 4.35 | – | – | – | – | – | – | – | – | – | – | – | – | inactive | –

Further lines, with some results ahead:

Row | Kb [1] [µM] | pKb [1] | Activity [2] | log(activity) [2] | Kb [3] [µM] | pKb [3] | log(activity) [4] | Activity [5] | log(activity) [5] | Kb [6] [µM] | pKb [6] | Activity [7] | log(activity) [7] | Activity [4] | inhibition [8] | SMILES | Selectivity ratio (Homo sapiens)
8 | 31 | 4.51 | 0.39 | -0.41 | 25.4 | 4.6 | 0 | 0.1 | -1.02 | 0.2 | 6.65 | 0.06 | -0.39 | – | – | FC(F)(F)c1cccc(Nc2ncnc3sc4c(c23)CCCC4)c1 | 140
9 | 3.31 | 5.48 | 0.09 | -1.03 | 0.611 | 6.21 | -0.72 | 0.03 | -1.5 | – | 3.97 | 0.2 | -0.69 | 0.19 | – | FC(F)(F)c1cccc(Nc2nc(CCCCN3CCOCC3)nc3sc4c(c23)CCCC4)c1 | 0.03
10 | – | 3.98 | – | – | – | – | – | – | – | – | – | – | – | – | inactive | FC(F)(F)c1cccc(Nc2nc(CN3CCOCC3)nc3sc4c(c23)CCCCCC4)c1 | –
11 | – | 3.91 | – | – | – | – | – | – | – | – | – | – | – | – | inactive | FC(F)(F)c1cccc(Nc2nc(CN3CCOCC3)nc3sccc23)c1 | –
12 | 48.6 | 4.31 | 0.13 | -0.88 | – | – | – | – | – | – | – | – | – | – | inactive | FC(F)(F)c1cccc(Nc2nc(CN3CCOCC3)nc3scc(-c4ccccc4)c23)c1 | –
13 | 38 | 4.42 | – | – | – | – | – | – | – | – | – | – | – | – | inactive | FC(F)(F)c1cccc(Nc2nc(CN3CCOCC3)nc3scc(C4CCCCC4)c23)c1 | –
14 | 53 | 4.28 | – | – | – | – | – | – | – | – | – | – | – | – | inactive | CNc1nc(CN2CCOCC2)nc2sc3c(c12)CCCC3 | –
